The target of one series is NS3 (Hepatitis C virus, UniProt A3EZJ3). The series can be described thus: Inhibitory activity against HCV NS3 protease. Set-up: species or system Hepacivirus hominis. The method, boiled down:
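Continuous assay with a single-chain NS3 serine protease carrying tethered NS4A. Values are reported as Ki*, the equilibrium constant that reflects the reversible covalent bond formed between the inhibitor ketone and the active-site serine, plus other enzyme–inhibitor contacts. Most inhibitors were tested as an inseparable mixture of two diastereomers at the P1 R-centre.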

Series [1] can be described thus: AUC in sc dosed rat. The format is ADME, organism-based. The following applies: plasma.
Series [2] can be described thus: Bioavailability in sc dosed rat. The format is ADME, organism-based. Particulars: in vivo.
The nature of series [3]: AUC in orally dosed rat. Format: ADME, organism-based. The following applies: plasma, po.
Series [4] in a line: Oral bioavailability in rat. The format is ADME, organism-based. The following applies: in vivo.
Another series has as its system Hepatitis C virus. The experiment in a line: Inhibition of HCV replication in a cellular replicon assay. The format is functional, organism-based, Hepacivirus hominis.
A short description of series [5]: AUC in iv dosed rat. Format: ADME, organism-based. Particulars: plasma.
Series [6] in a line: Selectivity for HNE over HCV NS3 protease.

The source of these data is ChEMBL document CHEMBL1149387, “Novel potent hepatitis C virus NS3 serine protease inhibitors derived from proline-based macrocycles” (J Med Chem, 2006).

Molecules are shown by their SMILES. Numbered stars: 1 amine (or outer) side, 2 acyl side, 3 side chain; on linkers, the order of the positions; unused ones are H or OH. Square brackets hold non-standard residues; d marks the D form. Peptide text beside a SMILES is read from it. * marks the point of attachment. Hyp = O=C(O)[C@@H]1C[C@@H](O)CN1; X1 = CCCC(N[*:1])C(=O)C(=O)[*:2]; Chg = N[C@H](C(=O)O)C1CCCCC1; Phg = N[C@H](C(=O)O)c1ccccc1; Boc = CC(C)(C)OC(=O)*; tBu = CC(C)(C)*

What is called Ki is a measure of affinity in units of concentration, obtained from inhibition or displacement. A high value points to weaker binding. The term AUC denotes concentration integrated over time. Read a low AUC as less exposure. Broadly, the bioavailability is the share of a dose that reaches the circulation, judged against a reference dose that is usually intravenous. Broadly, the IC50 is the midpoint of a concentration-inhibition curve. A lower IC50 goes with greater potency in that assay.

Sequence of NS3 (A3EZJ3 whole entry): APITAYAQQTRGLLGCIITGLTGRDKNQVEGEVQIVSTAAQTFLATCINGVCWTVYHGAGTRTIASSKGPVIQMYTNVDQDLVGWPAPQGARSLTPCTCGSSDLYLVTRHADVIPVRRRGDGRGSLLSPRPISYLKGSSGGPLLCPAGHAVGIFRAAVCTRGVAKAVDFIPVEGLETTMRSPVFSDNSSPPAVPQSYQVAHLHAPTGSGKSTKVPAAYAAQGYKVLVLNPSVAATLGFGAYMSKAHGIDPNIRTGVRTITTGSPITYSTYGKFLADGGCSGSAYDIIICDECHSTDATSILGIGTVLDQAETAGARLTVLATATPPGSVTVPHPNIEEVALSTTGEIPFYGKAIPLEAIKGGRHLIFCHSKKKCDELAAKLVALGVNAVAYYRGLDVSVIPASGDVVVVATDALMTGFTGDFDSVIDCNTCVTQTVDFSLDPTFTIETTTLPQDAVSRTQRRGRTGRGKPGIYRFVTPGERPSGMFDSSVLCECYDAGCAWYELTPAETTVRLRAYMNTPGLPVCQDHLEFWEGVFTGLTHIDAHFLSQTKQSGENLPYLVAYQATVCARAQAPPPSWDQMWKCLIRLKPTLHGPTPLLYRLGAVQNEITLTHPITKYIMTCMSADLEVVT

`CCCC(NC(=O)[C@@H]1C[C@@H]2CN1C(=O)[C@H](C1CCCCC1)NC(=O)Cc1cccc(c1)OCCC(C)(C)O2)C(=O)C(=O)NCC(=O)N[C@H](C(=O)N(C)C)c1ccccc1` (some centres not stated) displayed an inhibitory constant (Ki) on NS3 of 6 nM. Also, the values for the AUC in series [1], in series [3] and in series [5] were 16.5 µM·h, 0.46 µM·h and 2.2 µM·h, respectively. Moreover, the bioavailability in series [2] amounted to 77%; in series [4] it was 2.1%. In the series on Hepatitis C virus, this molecule displayed a half-maximal inhibitory concentration (IC50) of 130 nM. Besides, in series [6], the Ratio Ki is 107.

On to `CCCC(NC(=O)[C@@H]1C[C@@H](OC(C)(C)C)CN1C(=O)[C@@H](NC(=O)OC(C)(C)C)C1CCCCC1)C(=O)C(=O)NCC(=O)N[C@H](C(N)=O)c1ccccc1` (some centres not stated) (Boc-[Chg][Hyp](tBu)[X1]G[Phg]-NH2), for which the affinity on NS3, expressed as Ki, was 220 nM.

`CCCC(NC(=O)[C@@H]1C[C@@H]2CN1C(=O)[C@H](C1CCCCC1)NC(=O)Cc1cccc(c1)OCCCO2)C(=O)C(=O)NC` (some centres not stated) gave a Ki on NS3 of 9900 nM.

`CCCC(NC(=O)[C@@H]1C[C@@H]2CN1C(=O)[C@H](C(C)C)NC(=O)Cc1cccc(c1)OCCC(C)(C)O2)C(=O)C(=O)NCC(=O)N[C@H](C(=O)N(C)C)c1ccccc1` (some centres not stated): the affinity at NS3, expressed as Ki, was 19 nM.

In turn, `CCCC(NC(=O)[C@@H]1C[C@@H]2CN1C(=O)[C@H](C1CCCCC1)NC(=O)Cc1cccc(c1)OCCCO2)C(=O)C(=O)NCC(=O)N[C@H](C(=O)OC(C)(C)C)c1ccccc1` (some centres not stated) came in with a Ki at NS3 of 44 nM.

On to `CCCC(NC(=O)[C@@H]1C[C@@H]2CN1C(=O)[C@H](C1CCCCC1)NC(=O)Cc1cccc(c1)OCCC(C)(C)O2)C(=O)C(=O)NCC(=O)NCc1ccccc1` (some centres not stated), for which, on NS3, the affinity corresponds to a Ki of 269 nM.

The molecule `CCCC(NC(=O)[C@@H]1C[C@@H]2CN1C(=O)[C@H](C(C)(C)C)NC(=O)Cc1cccc(c1)OCCC(C)(C)O2)C(=O)C(=O)NCC(=O)N[C@H](C(=O)N(C)C)c1ccccc1` (some centres not stated) displayed an inhibition constant Ki on NS3 of 17 nM. This molecule also returned an IC50 in the series on Hepatitis C virus of 200 nM. Also, in series [6], the Ratio Ki was 306.

As to `CCCC(NC(=O)[C@@H]1C[C@@H]2CN1C(=O)[C@H](C1CCCCC1)NC(=O)Cc1cccc(c1)OCCC(C)(C)O2)C(=O)C(=O)NCC(=O)OCc1ccccc1` (some centres not stated), the Ki at NS3 was 88 nM.

Regarding `CCCC(NC(=O)[C@@H]1C[C@@H]2CN1C(=O)[C@H](C1Cc3ccccc3C1)NC(=O)Cc1cccc(c1)OCCC(C)(C)O2)C(=O)C(=O)NCC(=O)N[C@H](C(=O)N(C)C)c1ccccc1` (some centres not stated), at NS3, the Ki came out at 40 nM.

`C=CCNC(=O)C(=O)C(CCC)NC(=O)[C@@H]1C[C@@H]2CN1C(=O)[C@H](C1CCCCC1)NC(=O)Cc1cccc(c1)OCCC(C)(C)O2` (some centres not stated): the inhibition constant (Ki) at NS3 turned out to be 530 nM. Also, the exposure (AUC) in series [1] turned out to be 34.7 µM·h; in series [3], 26.3 µM·h; in series [5] it was 13.6 µM·h. In addition, the bioavailability in series [4] was determined as 97%. Besides, in the series with Hepatitis C virus, inhibition was half-maximal at 400 nM (IC50).

`CCCC(NC(=O)[C@@H]1C[C@@H]2CN1C(=O)[C@H](C1CCCCC1)NC(=O)Cc1cccc(c1)OCCC(C)(C)O2)C(=O)C(=O)NCC(=O)O` (some centres not stated) gave an inhibition constant (Ki) at NS3 of 720 nM.

In turn, `CCCC(NC(=O)[C@@H]1C[C@@H]2CN1C(=O)[C@H](C1CCCCC1)NC(=O)Cc1cccc(c1)OCCCO2)C(=O)C(=O)NCC(=O)N[C@H](C(=O)O)c1ccccc1` (some centres not stated) yielded an inhibitory constant (Ki) on NS3 of 10 nM.

Regarding `CCCC(NC(=O)[C@@H]1C[C@@H]2CN1C(=O)[C@H](C1CCCCC1)NC(=O)Cc1cccc(c1)OCCCO2)C(=O)C(=O)O` (some centres not stated), the inhibitory constant (Ki) at NS3 was found to be 6100 nM.

Take `CCC[C@H](NC(=O)[C@@H]1C[C@@H]2CN1C(=O)[C@H](C1CCCCC1)NC(=O)Cc1cccc(c1)OCCCO2)C(=O)C(=O)NCC(=O)N[C@H](C(=O)N(C)C)c1ccccc1`: the Ki at NS3 turned out to be 8 nM. Moreover, the AUC in series [1] worked out at 41.6 µM·h; in series [3] it was 1.5 µM·h; in series [5] it was 23.1 µM·h. For the same molecule, the bioavailability in series [2] was 90%; in series [4] it was 3%. This molecule also registered a 50% inhibitory concentration (IC50) in the series with Hepatitis C virus of 400 nM. For the same molecule, in series [6], the Ratio Ki is 46.

`CCCC(NC(=O)[C@@H]1C[C@@H]2CN1C(=O)[C@H](C1CCCCC1)NC(=O)Cc1cccc(c1)OCCCO2)C(=O)C(=O)NCC(=O)N[C@H](C#N)c1ccccc1` (some centres not stated): the Ki at NS3 was 310 nM.

On NS3, `CCC[C@@H](NC(=O)[C@@H]1C[C@@H]2CN1C(=O)[C@H](C1CCCCC1)NC(=O)Cc1cccc(c1)OCCCO2)C(=O)C(=O)NCC(=O)N[C@H](C(=O)N(C)C)c1ccccc1` yielded a Ki of 500 nM. Against the preceding molecule, the Ki is about 1.6-fold higher.

On NS3, `CCCC(NC(=O)[C@@H]1C[C@@H]2CN1C(=O)[C@H](c1ccccc1)NC(=O)Cc1cccc(c1)OCCC(C)(C)O2)C(=O)C(=O)NCC(=O)N[C@H](C(=O)N(C)C)c1ccccc1` (some centres not stated) showed an inhibitory constant (Ki) of 46 nM.

Take `CCCC(NC(=O)[C@@H]1C[C@@H]2CN1C(=O)[C@H](C1CCCCC1)NC(=O)Cc1cccc(c1)OCCC(C)(C)O2)C(=O)C(=O)NCC(=O)N[C@H](C(=O)OC(C)(C)C)c1ccccc1` (some centres not stated): the inhibition constant (Ki) on NS3 stood at 16 nM.

`CCCC(NC(=O)[C@@H]1C[C@@H]2CN1C(=O)[C@H](C1CCCCC1)NC(=O)Cc1cccc(c1)OCCC(C)(C)O2)C(=O)C(N)=O` (some centres not stated) gave a Ki at NS3 of 220 nM. In addition, the area under the curve (AUC) in series [3] is 0.3 µM·h.

For the molecule `CCCC(NC(=O)[C@@H]1C[C@@H]2CN1C(=O)[C@H](C1CCCCC1)NC(=O)Cc1cccc(c1)OCCCO2)C(=O)C(=O)NCC(=O)NCc1ccccc1` (some centres not stated), on NS3, the inhibition constant (Ki) was 1100 nM.

The molecule `CCCC(NC(=O)[C@@H]1C[C@@H]2CN1C(=O)[C@H](C1CCCCC1)NC(=O)Cc1cccc(c1)OCCCO2)C(=O)C(=O)NCC(=O)O` (some centres not stated) came in with an inhibition constant (Ki) at NS3 of 7400 nM.

Regarding `CCCC(NC(=O)[C@@H]1C[C@@H]2CN1C(=O)[C@H](C1CCCCC1)NC(=O)Cc1cccc(c1)OCCCO2)C(=O)C(=O)NCC(=O)OCc1ccccc1` (some centres not stated), the Ki on NS3 was determined as 430 nM. Against the preceding molecule, the Ki is about 17-fold lower.

Molecule `C=CCNC(=O)C(=O)C(CCC)NC(=O)[C@@H]1C[C@@H]2CN1C(=O)[C@H](C1CCCCC1)NC(=O)Cc1cccc(c1)OCCCO2` (some centres not stated) registered an inhibition constant (Ki) on NS3 of 10000 nM.

For the molecule `CCCC(NC(=O)[C@@H]1C[C@@H]2CN1C(=O)[C@H](C1CCCCC1)NC(=O)Cc1cccc(c1)OCCCO2)C(=O)C(=O)NCC(=O)N[C@H](CO)c1ccccc1` (some centres not stated), on NS3, affinity was put at a Ki of 60 nM.

Regarding `CCCC(NC(=O)[C@@H]1C[C@@H]2CN1C(=O)[C@H](C(C)CC)NC(=O)Cc1cccc(c1)OCCC(C)(C)O2)C(=O)C(=O)NCC(=O)N[C@H](C(=O)N(C)C)c1ccccc1` (some centres not stated), the affinity at NS3 corresponds to a Ki of 70 nM. The Ki values of the last two molecules are within 1.5-fold of each other.
